Common to all, as to assay type: functional, organism-based
For assay [1], the system named is Bacillus thuringiensis. Kind of assay: Antibacterial activity against Bacillus thuringiensis BT01 up to 100 ug/ml by CLSI based method.
The test system of assay [2] is Bacillus thuringiensis. The experiment in a line: Antibacterial activity against Bacillus thuringiensis W102 up to 100 ug/ml by CLSI based method.
For assay [3], the system named is Staphylococcus aureus. The experiment in a line: Antibacterial activity against Staphylococcus aureus ATCC 29213 up to 100 ug/ml by CLSI based method.
For assay [4], the system named is Staphylococcus aureus. Kind of assay: Antibacterial activity against methicillin resistant Staphylococcus aureus shhs-A1 up to 100 ug/ml by CLSI based method. Summed up: (§1)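 Both strains were clinical isolates. They were screened within a panel of nine bacteria and two Candida albicans strains, at concentrations up to 100 μg/mL, by a previously reported method.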

Assay [5] relates to Enterococcus faecalis. The experiment in a line: Antibacterial activity against Enterococcus faecalis ATCC 29212 up to 100 ug/ml by CLSI based method.
In assay [6] the test system is Acinetobacter baumannii. Kind of assay: Antibacterial activity against Acinetobacter baumannii ATCC 19606 up to 100 ug/ml by CLSI based method. The settings on record: ATCC 19606 = CIP 70.34 = JCM 6841.
Assay [7] relates to Klebsiella pneumoniae. Kind of assay: Antibacterial activity against Klebsiella pneumoniae ATCC 13883 up to 100 ug/ml by CLSI based method.
Assay [8] has as its system Escherichia coli. Kind of assay: Antibacterial activity against Escherichia coli ATCC 25922 up to 100 ug/ml by CLSI based method.
The subject of assay [9] is Escherichia coli. Kind of assay: Antibacterial activity against drug-resistant Escherichia coli E11 up to 100 ug/ml by CLSI based method. Summed up:
as §1

Assay [10] deals with Candida albicans. Kind of assay: Antifungal activity against Candida albicans ATCC 96901. Summed up: (§2)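 Tested against the yeast by a previously reported antimicrobial method, at concentrations up to 100 μg/mL.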
Assay [11] has as its system Candida albicans. Kind of assay: Antifungal activity against Candida albicans CMCC(F) 98001. Summed up: as §2
Assay [12] relates to Human alphaherpesvirus 1. The experiment in a line: Antiviral activity against HSV-1 infected in African green monkey Vero cells assessed as inhibition of GFP expression after 72 hrs by GFP-based fluorescence microscopic analysis. The settings on record: Human alphaherpesvirus 1, Vero. Summed up: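 Vero cells were infected at MOI 1.0 with recombinant HSV-1 carrying a GFP reporter. Cells were treated with compounds at 10 μM final or an equal amount of DMSO, with ganciclovir as positive control, and GFP was monitored by fluorescence microscopy. For EC50, infected cells were treated at several concentrations in triplicate, and viral load was measured by TCID50 at 72 h postinfection.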

The test system of assay [13] is Human alphaherpesvirus 1. Kind of assay: Inhibition of UL42 gene transcription in HSV-1 infected in African green monkey Vero cells at 10 uM by qRT-PCR analysis. Summed up:
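Vero cells were infected with GFP-reporter HSV-1 at MOI 1.0, then exposed to compounds at 10 μM final or DMSO. Viral gene transcription was quantified by qRT-PCR, with ganciclovir as positive control and NTC as negative control.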

Calls of active or inactive are those of the source. The calls are words filed in the database; no cut-off is given here. Square brackets hold non-standard residues; d marks the D form. Peptide text beside a SMILES is read from it. Orn(N5-OH,N5-Ac) = CC(=O)N(O)CCC[C@H](N)C(=O)O

As to `CC(=O)N(O)CCC[C@@H]1NC(=O)[C@H](CCCN(O)C(C)=O)NC(=O)[C@H](CCCN(O)C(C)=O)NC(=O)[C@H](Cc2ccccc2)NC(=O)[C@H](CC(C)C)NC(=O)[C@H](C)NC1=O` (cyclo(ALF[Orn(N5-OH,N5-Ac)][Orn(N5-OH,N5-Ac)][Orn(N5-OH,N5-Ac)])), the outcome in assay [1], in assay [2], in assay [3], in assay [4], in assay [5] and in assay [6] was inactive. For the same compound, the result in assay [7], in assay [8], in assay [9], in assay [10] and in assay [11] was inactive. Moreover, in assay [12], the EC50 is 8.7 µM. For the same compound, the inhibition entry in [13] was “Active”.

`CC(=O)N(O)CCC[C@@H]1NC(=O)[C@H](CCCN(O)C(C)=O)NC(=O)[C@H](Cc2ccccc2)NC(=O)[C@H](CC(C)C)NC(=O)[C@H](Cc2ccccc2)NC(=O)[C@H](CCCN(O)C(C)=O)NC1=O` (cyclo(FLF[Orn(N5-OH,N5-Ac)][Orn(N5-OH,N5-Ac)][Orn(N5-OH,N5-Ac)])): the outcome in assay [1], in [2], in assay [3], in assay [4], in [5] and in assay [6] was inactive. The outcome in assay [7], in assay [8], in assay [9], in [10] and in assay [11] was inactive. Besides, the EC50 in assay [12] came to 27 µM.

In the case of `CC(=O)N(O)CCC[C@@H]1NC(=O)[C@H](CCCN(O)C(C)=O)NC(=O)[C@H](CCCN(O)C(C)=O)NC(=O)[C@H](Cc2ccccc2)NC(=O)[C@H](CC(C)C)NC(=O)[C@H](CO)NC1=O` (cyclo(F[Orn(N5-OH,N5-Ac)][Orn(N5-OH,N5-Ac)][Orn(N5-OH,N5-Ac)]SL)), the outcome in [1], in [2], in assay [3], in [4], in assay [5] and in assay [6] was inactive. Also, the outcome in assay [7], in assay [8], in [9], in assay [10] and in assay [11] was inactive. For the same compound, the EC50 in assay [12] came to 16 µM. In addition, the inhibition result in assay [13] was “Active”.

On to `CC(=O)N(O)CCC[C@@H]1NC(=O)[C@H](CCCN(O)C(C)=O)NC(=O)[C@H](Cc2ccccc2)NC(=O)[C@H](CC(C)C)NC(=O)[C@H](Cc2c[nH]c3ccccc23)NC(=O)[C@H](CCCN(O)C(C)=O)NC1=O` (cyclo(F[Orn(N5-OH,N5-Ac)][Orn(N5-OH,N5-Ac)][Orn(N5-OH,N5-Ac)]WL)), for which the outcome in assay [1], in [2], in assay [3], in [4], in assay [5] and in [6] was inactive. Further, the result in [7], in assay [8], in [9], in assay [10] and in assay [11] was inactive. Also, the EC50 in assay [12] was found to be 24 µM.

Consider `Nc1nc2c(ncn2COC(CO)CO)c(=O)[nH]1` [GANCICLOVIR], for which the EC50 in [12] amounted to 0.025 µM. Further, the inhibition result in [13] was “Active”.

One may read the EC50 as the concentration needed to bring the measured effect to its halfway point.

The values above are taken from ChEMBL document CHEMBL4414579, “Natural Hydroxamate-Containing Siderophore Acremonpeptides A-D and an Aluminum Complex of Acremonpeptide D from the Marine-Derived Acremonium persicinum SCSIO 115” (J Nat Prod, 2019).
